Screens: PubChem BioAssay, several laboratories
A selection: hits, their analogues and other compounds. The true share with any hit is near 1.5%.
TPT1 inh – blocks Candida albicans tRNA 2'-phosphotransferase. recombinant caTPT1, FP RNA substrate dephosphorylation. inhibition, % at 5 µM. 300,000 tested, 0.81% active. AID 1962;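 active = inhibition above the mean of all tested compounds plus 3 SD, set per screening campaign, cut at about 24% in these data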
Rpn11 block – inhibitors of human proteasome Rpn11. AID 588493. inhibition, % at 20 µM. 360,000 tested, 0.59% active. human 26S proteasome, Ub4-pepOG fluorescence polarization; 20S core pre-blocked with epoxomicin. O00487;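 active = inhibition at 20 µM, scaled to each plate's controls, above about 33%, limit read from the data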
Target sequence (O00487 whole entry, looked up): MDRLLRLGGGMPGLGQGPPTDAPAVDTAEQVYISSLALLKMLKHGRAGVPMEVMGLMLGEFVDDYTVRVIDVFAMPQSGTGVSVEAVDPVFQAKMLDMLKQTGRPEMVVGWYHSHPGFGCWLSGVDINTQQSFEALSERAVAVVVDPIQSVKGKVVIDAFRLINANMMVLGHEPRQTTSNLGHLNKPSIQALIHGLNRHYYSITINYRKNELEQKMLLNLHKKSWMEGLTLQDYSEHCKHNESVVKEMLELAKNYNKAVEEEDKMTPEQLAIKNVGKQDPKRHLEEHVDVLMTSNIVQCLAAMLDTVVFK
CSN deneddyl inh – blocks human CSN-mediated cullin deneddylation; Purified CSN, SCF-Nedd8-OG deneddylation, fluorescence polarization; inhibition, % at 12.5 µM; 360,000 tested, 0.38% active; AID 651999;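 active = pattern-corrected inhibition above about 35%, with an unprinted fluorescence ratio check between 0.5 and 1.5, limit read from the data, passing the limit was not always enough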
Target sequence (Q92905 whole entry, looked up, one chain of several): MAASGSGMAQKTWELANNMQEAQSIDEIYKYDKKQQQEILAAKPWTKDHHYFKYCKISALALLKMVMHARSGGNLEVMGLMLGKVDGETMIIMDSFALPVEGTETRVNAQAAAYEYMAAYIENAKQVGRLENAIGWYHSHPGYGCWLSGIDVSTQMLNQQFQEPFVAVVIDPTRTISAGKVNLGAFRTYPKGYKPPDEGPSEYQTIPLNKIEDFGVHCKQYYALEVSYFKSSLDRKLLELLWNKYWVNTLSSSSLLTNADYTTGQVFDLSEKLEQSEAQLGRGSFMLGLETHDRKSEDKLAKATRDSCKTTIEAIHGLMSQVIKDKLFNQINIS
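test system = HEK293T-derived human Csn5 enzyme | amount = 0.24 nM Csn5 enzyme, final concentration | medium = Tris/NaCl/DTT buffer, pH 7.5 | schedule = 90 min reaction at room temperature | signal = FP | evaluation = inhibition of Csn5 cleavage, % | compound dosing = single dose of 12.5 µM compound with 0.25% DMSO | probe or stimulus = 10 nM SCFSkp2-Nedd8OG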
HNF4A DNA FP – change in binding of human HNF4 alpha to DNA. P41235. HNF4a-FITC DNA binding, fluorescence polarization, 1 h. activity change, % at 10 µM. 360,000 tested, 0.3% active; in the data active = activity change above about 30%, passing the limit was not always enough
Rpn11 confirm – confirmation of human proteasome Rpn11 inhibitors | 1,900 tested, 29% active | purified human 26S proteasome, Ub4-pepOG fluorescence polarization; proteasome pretreated with epoxomicin | inhibition, % at 20 µM | shares compounds with Rpn11 block
MMP-2 inh – blocks human MMP-2, flagging nonselective RPN11 hits | 1,900 tested, 4% active | shares compounds with Rpn11 block | AID 602330 | inhibition, % at 20 µM | recombinant MMP-2, FRET peptide cleavage fluorescence;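 note: human MMP-2 activated beforehand with APMA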
Thrombin inh – blocks bovine thrombin, flagging nonselective RPN11 hits | shares compounds with Rpn11 block | AID 602333 | inhibition, % at 20 µM | bovine thrombin cleavage of Ub4-pepOG, fluorescence polarization | 1,900 tested, 13% active;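 active = mean inhibition at least 40% at 20 µM, or signal 3 deviations below plate average, so some actives read negative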
A number is an active result; 0 = inactive; - = no result shown; + = active, no number. Cut-off read from the data, not from the text of the source, unless noted: active = inhibition above about 40%; inactive = the rest.

SMILES	TPT1 inh	Rpn11 block	CSN deneddyl inh	HNF4A DNA FP	Rpn11 confirm	MMP-2 inh	Thrombin inh
CC(=O)Cc1nsc(NC(=O)c2ccc(-c3ccc(Cl)cc3Cl)o2)n1	0	0	0	0	-	-	-
CCN1/C(=C/C=C/c2sc3ccccc3[n+]2CC)Sc2ccccc21	0	-	0	0	-	-	-
CC(C)C(c1nnnn1Cc1ccco1)N1CCC(C(N)=O)CC1 (centres undefined)	0	142.3	0	0	0	0	0
O=C(NNc1ncnc2ccccc12)c1cccc(Cl)c1	0	74	0	0	77	0	0
CSc1ccc(C(=O)/C=C/c2ccc(N)cc2)cc1	0	0	0	0	-	-	-
CCOC(=O)c1noc(C)c1C(=O)Nc1cccc(F)c1	0	82.7	0	0	0	0	0
COc1ccc(NC(=O)CN(C)S(=O)(=O)c2ccc(Cl)cc2)c([N+](=O)[O-])c1	0	39	0	0	0	0	0
CC(=O)NCCNC(=O)C1(C)Cc2c(-c3cccc(C(F)(F)F)c3)ccnc2O1 (centres undefined)	-	0	0	0	-	-	-
O=C(COC(=O)c1ccc(F)c(S(=O)(=O)N2CCOCC2)c1)Nc1ccc2[nH]c(=O)[nH]c2c1	-	0	0	0	-	-	-
O=C(N/C(=N\O)c1ccccc1)Nc1ccc(Cl)cc1	0	37	0	0	0	0	0
O=c1cc(-c2ccc(O)cc2)oc2c1ccc1ccccc12	-	45	0	0	64	0	0
CCCCc1ccc(NC(=O)CC(C)=O)cc1	0	59	0	0	0	0	0
CC(C)N1CCc2c(sc(NC(=O)c3cc4cc([N+](=O)[O-])ccc4s3)c2C(N)=O)C1	-	66	0	0	0	0	0
CCCCc1ccc(NC(=O)CC(C)(C)C)cc1	0	0	0	0	-	-	-
O=C1NC(=S)N/C1=C\c1ccccc1OCc1ccc(C(=O)O)cc1	0	0	0	0	-	-	-
Cc1ccc(C2CC(c3cccs3)=NN2S(=O)(=O)c2ccc(C)cc2)cc1 (centres undefined)	0	44.8	0	0	41.1	0	0
O=C(NC(=S)Nc1ccccc1C(=O)O)c1cncc(Br)c1	0	0	0	0	-	-	-
C/C(=N\Nc1ccc([N+](=O)[O-])cc1)c1ccc(-n2nncc2C)cc1	0	61.5	0	0	0	0	0
COc1ccc(/C=c2/sc3n(c2=O)C(c2ccccc2OC)C2=C(N=3)c3ccccc3CC2)cc1O (centres undefined)	0	48	0	0	0	0	0
CC(C)N(C(=O)C[n+]1ccc(/C=N/O)cc1)C(C)C	0	43.6	0	0	0	0	0
Nc1nc(SCc2ccc(Cl)cc2Cl)nc2nc3c(cc12)CCCC3	0	42	0	0	46	0	0
Cc1cc(N2C(=O)C(O)=C(C(=O)c3cc4ccccc4o3)C2c2ccc(OC(C)C)cc2)no1 (centres undefined)	0	0	0	0	-	-	-
O=C(CSc1nc(-c2ccccc2)c(-c2ccccc2)[nH]1)N1CCN(S(=O)(=O)c2ccccc2)CC1	0	+	0	0	0	0	0
CCc1ccc(Nc2n[n+](-c3ccccc3)c(-c3ccc(OCc4ccccc4)cc3)s2)cc1	0	0	0	0	-	-	-
CCOC(=O)[C@]12CCCC=C1N(Cc1ccco1)C(=O)[C@H](CC(=O)N1CCCC1)C2	-	-	0	0	-	-	-
SMILES	TPT1 inh	Rpn11 block	CSN deneddyl inh	HNF4A DNA FP	Rpn11 confirm	MMP-2 inh	Thrombin inh
CCc1ccc(N=C2NC(=O)/C(=C/c3cc(OC)c(O)c(OC)c3)S2)cc1	-	-	0	0	-	-	-
COc1ccc(N/C=C/C(=O)C(F)(F)F)cc1	0	0	0	0	-	-	-
CC1=CC(=C(C#N)C#N)c2ccccc2N1C	0	43	0	0	125	0	56
O=C(NN1C(=O)/C(=C/c2cccs2)SC1=S)c1cccnc1	0	42	0	0	0	0	0
COCOCCn1cc(CN2CCS(=O)(=O)N(Cc3ccc(-c4ccc(Cl)nc4)cc3)C(C(C)C)C2=O)nn1 (centres undefined)	-	0	0	0	-	-	-
COc1ccc(-n2nc3c(N4CCC(C(=O)NCc5ccccc5C)CC4)nnc(C)c3c2C)cc1	0	74	117	0	0	0	0
CC(/C=C1\SC(=S)N(NC(=O)c2ccncc2)C1=O)=C\c1ccccc1	0	0	0	0	-	-	-
O=c1c(Cl)c(N/N=C/c2ccc(Br)cc2)cnn1-c1ccccc1	0	96.5	0	0	46.6	0	0
CCc1c(O)nc(SCC(=O)Nc2ccc(C)cc2)n(C2CCCCC2)c1=O	0	85	0	0	42	0	0
CCCCCCCCCCCCCCCC[N+](C)(C)Cc1ccc(F)cc1	-	63	0	0	88	0	0
CCOc1ccccc1CNC(=O)C1CCCN(c2nnc(C)c3c(C)n(-c4ccccc4)nc23)C1 (centres undefined)	0	41	0	0	0	0	0
Cn1cc(S(=O)(=O)N2CCCC2)cc1C(=O)NCc1ccccc1Cl	0	0	0	0	-	-	-
COc1cccc2sc(Nc3nc4ccc(NC(C)=O)cc4s3)nc12	0	41	0	0	0	0	0
COc1ccc(CNC(=O)O[C@H]2CN(C(=O)OC(C)C)N(C(=O)OC(C)C)[C@@H]3CN(S(=O)(=O)c4ccc(C)cc4)C[C@]23O)cc1OC	-	0	0	0	-	-	-
CC(=O)C1=C(C)NC(SCC(=O)c2ccc(Cl)cc2Cl)=C(C#N)C1c1ccco1 (centres undefined)	0	50	0	0	0	0	0
CCN(CC)C(=O)CSc1nc(-c2ccccc2)ccc1C#N	0	0	0	0	-	-	-
CCN1C(=O)/C(=C2/Sc3ccc(OC)cc3N2C)SC1=Nc1ccc(OC)cc1	0	0	0	0	-	-	-
O=C(O)c1ccc(COc2ccccc2C=C2C(=O)c3ccccc3C2=O)cc1	0	46	0	0	66	0	0
CCCOc1cccc(C2C(C(=O)c3cc4ccccc4o3)=C(O)C(=O)N2c2cc(C)on2)c1 (centres undefined)	0	0	0	0	-	-	-
O=C(O)c1ccc(COc2ccccc2/C=C2/NC(=O)N(c3cccc(Cl)c3)C2=O)cc1	0	56	45	0	56	0	0
O=C(c1ccc(Cl)cc1)c1cn[nH]c1-c1ccccc1O	0	+	0	0	0	0	0
CCOc1cc(C(c2c(C)[nH][nH]c2=O)c2c(C)[nH][nH]c2=O)ccc1OS(=O)(=O)c1ccc(C)cc1	0	103.1	0	0	0	0	0
COC(C[C@@H](O)[C@@H](C)[C@@H](O)COCc1ccccc1)OC	-	0	0	0	-	-	-
CC(C)(C)n1nnnc1C(c1ccccc1)N1CCN(c2ccccn2)CC1 (centres undefined)	-	-	0	0	-	-	-
COC(=O)[C@@]1(Sc2ccc(C)cc2)CC(=O)N[C@@H]1c1ccc(Br)cc1	-	-	0	0	-	-	-
